Laboratory results: ChEMBL document CHEMBL3232716, “Tailoring cytotoxicity of antimicrobial peptidomimetics with high activity against multidrug-resistant Escherichia coli” (J Med Chem, 2014)
In brackets after ≈: the same amount, converted by molar mass. Square brackets hold non-standard residues; d marks the D form. Peptide text beside a SMILES is read from it. hArg = N=C(N)NCCCC[C@H](N)C(=O)O; Nspe = C[C@H](NCC(=O)O)c1ccccc1; Nphe = O=C(O)CNCc1ccccc1

Assays:
[1] = Cytotoxicity against mouse NIH/3T3 cells after 1 hr by MTS/PMS assay; assay type: cell-based; settings: NIH3T3, 1 h
Method in brief: (§1)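 Monolayers (passage 4–10) grown ~21–25 h to ~90% confluence. Seeding per well: HeLa 8000, HepG2 23 000, NIH 3T3 22 000, IEC-6 16 000, Caco-2 25 000. Cells washed with HBSS/10 mM Hepes pH 7.4 and exposed 1 h at 37 °C, 50 rpm, to compound 0–2000 μM in culture medium. MTS 240 μg/mL/PMS 2.4 μg/mL for 1.5–4 h, A492. Viability referenced to SDS and untreated controls; IC50 from one biological replicate in triplicate.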

[2] = tested on: Caco-2; test: Cytotoxicity against human Caco2 cells after 1 hr by MTS/PMS assay; assay type: cell-based; settings: Caco-2, 1 h; method in brief: as §1
[3] = tested on: HepG2; test: Cytotoxicity against human HepG2 cells after 1 hr by MTS/PMS assay; assay type: cell-based; settings: HepG2, 1 h; method in brief: as §1
[4] = tested on: Enterococcus faecium; test: Antibacterial activity against vancomycin-resistant Enterococcus faecium ATCC 700221 after 18 hrs by microdilution broth method; settings: ATCC 700221, 18 h
[5] = tested on: Escherichia coli; test: Antibacterial activity against NDM-1 producing Escherichia coli clinical isolate 74859898 after 18 hrs by microdilution broth method; assay type: functional; settings: clinical isolate 74859898, 18 h
[6] = tested on: Acinetobacter baumannii; test: Antibacterial activity against multidrug-resistant Acinetobacter baumannii clinical isolate E2-1228625 after 18 hrs by microdilution broth method; assay type: functional; settings: clinical isolate E2-1228625, 18 h
[7] = tested on: Escherichia coli; test: Antibacterial activity against Escherichia coli ATCC 25922 after 18 hrs by microdilution broth method; assay type: functional; settings: ATCC 25922, 18 h
Method in brief: (§2)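 CLSI broth microdilution. […] Incubated 35 °C in ambient air for 18 h. MIC taken as the lowest concentration with no visible growth versus the compound-free control. Reported as median and range of three independent biological replicates run on separate days.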

[8] = Binding affinity to cholesterol containing synthetic POPC/POPG liposomal membrane at 20 uM by circular dichroism analysis; assay type: physicochemical; settings: artificial membrane
Method in brief: (§3)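 CD spectra recorded with 20 μM test compound and 2 mM liposomes in 10 mM Tris buffer, pH 7.5. Liposomes were roughly 100 nm: POPC/POPG 7:3 (bacterial model) or POPC/POPG/cholesterol 5:3:2 (mammalian model). Lipid concentration was standardized by enzymatic phospholipid colorimetric assay.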

[9] = tested on: Escherichia coli; test: Antibacterial activity against extended-spectrum beta-lactamase producing multidrug-resistant and colistin-susceptible Escherichia coli CTX-M-15 clinical isolate Aar 11 after 18 hrs by microdilution broth method; assay type: functional; settings: CTX-M-15, 18 h
[10] = tested on: Staphylococcus aureus; test: Antibacterial activity against methicillin-resistant Staphylococcus aureus ATCC 33591 after 18 hrs by microdilution broth method; assay type: functional; settings: ATCC 33591, 18 h; method in brief: as §2
[11] = Cytotoxicity against rat IEC-6 cells after 1 hr by MTS/PMS assay; assay type: cell-based; settings: IEC-6, 1 h; method in brief: as §1
[12] = Binding affinity to synthetic POPC/POPG liposomal membrane at 20 uM by circular dichroism analysis; assay type: physicochemical; settings: artificial membrane; method in brief: as §3
[13] = tested on: HeLa; test: Cytotoxicity against human HeLa cells after 1 hr by MTS/PMS assay; assay type: cell-based; method in brief: as §1
[14] = tested on: HUVEC; test: Cytotoxicity against HUVEC after 1 hr by MTS/PMS assay; assay type: cell-based; settings: Homo sapiens
Method in brief: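 HUVEC seeded at 15 000 cells/well on collagen-coated wells (0.6 μg/cm2), passage 4–10, grown to ~90% confluence over 21–25 h. Cells exposed to compound (0–2000 μM) in F-12K medium for 1 h at 37 °C. MTS 240 μg/mL with PMS 9.6 μg/mL in HBSS for 1.5–4 h, then A492. Viability referenced to 0.2% SDS and untreated cells; IC50 reported.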

With CC(=O)N[C@@H](CCCCN)C(=O)N(CC(=O)N[C@@H](CCCCNC(=N)N)C(=O)N(CC(=O)N[C@@H](CCCCN)C(=O)N(CC(=O)N[C@@H](CCCCNC(=N)N)C(=O)N(CC(=O)N[C@@H](CCCCN)C(=O)N(CC(=O)N[C@@H](CCCCNC(=N)N)C(=O)N(CC(=O)N[C@@H](CCCCN)C(=O)N(CC(N)=O)Cc1ccccc1)Cc1ccccc1)Cc1ccccc1)Cc1ccccc1)Cc1ccccc1)Cc1ccccc1)Cc1ccccc1 (Ac-K[Nphe][hArg][Nphe]K[Nphe][hArg][Nphe]K[Nphe][hArg][Nphe]K[Nphe]-NH2) as the compound, how does the IC50 [1] read?
The IC50 was 254 µM.

And the IC50 [2]?
The IC50 was > 1000 µM.

What about the IC50 [3] of the same compound?
The IC50 was 378 µM.

What about the MIC [4] of the same compound?
Its MIC is 8 µM (≈ 16.9 µg/mL).

And the MIC [5]?
Its MIC is 1 µM (≈ 2.11 µg/mL).

And the MIC [6]?
The MIC was 4 µM (≈ 8.45 µg/mL).

And the MIC [7]?
The MIC was 1 µM (≈ 2.11 µg/mL).

And the Activity [8]?
Its Activity is “Not Active”.

And the MIC [9]?
The MIC was 1 µM (≈ 2.11 µg/mL).

And the MIC [10]?
Its MIC is 32 µM (≈ 67.6 µg/mL).

And the IC50 [11]?
Its IC50 is 319 µM.

What about the Activity [12] of the same compound?
The Activity was “Not Active”.

And the IC50 [13]?
Its IC50 is 99 µM.

And the IC50 [14]?
The IC50 was 418 µM.

With CC(=O)N[C@@H](CCCCN)C(=O)N(CC(=O)N[C@@H](CCCCNC(=N)N)C(=O)N(CC(=O)N[C@@H](CCCCN)C(=O)N(CC(=O)N[C@@H](CCCCNC(=N)N)C(=O)N(CC(=O)N[C@@H](CCCCN)C(=O)N(CC(=O)N[C@@H](CCCCNC(=N)N)C(=O)N(CC(N)=O)[C@@H](C)c1ccccc1)[C@@H](C)c1ccccc1)[C@@H](C)c1ccccc1)[C@@H](C)c1ccccc1)[C@@H](C)c1ccccc1)[C@@H](C)c1ccccc1 (Ac-K[Nspe][hArg][Nspe]K[Nspe][hArg][Nspe]K[Nspe][hArg][Nspe]-NH2) as the compound, how does the IC50 [1] read?
Its IC50 is 121 µM.

What about the IC50 [2] of the same compound?
Its IC50 is 376 µM.

What about the IC50 [3] of the same compound?
Its IC50 is 77 µM.

And the MIC [4]?
The MIC was 2 µM (≈ 3.84 µg/mL).

What about the MIC [5] of the same compound?
Its MIC is 2 µM (≈ 3.84 µg/mL).

And the MIC [6]?
The MIC was 2 µM (≈ 3.84 µg/mL).

What about the MIC [7] of the same compound?
The MIC was 2 µM (≈ 3.84 µg/mL).

What about the Activity [8] of the same compound?
Its Activity is “Not Active”.

And the MIC [9]?
Its MIC is 4 µM (≈ 7.69 µg/mL).

What about the MIC [10] of the same compound?
The MIC was 16 µM (≈ 30.7 µg/mL).

What about the IC50 [11] of the same compound?
The IC50 was 67 µM.

What about the Activity [12] of the same compound?
Its Activity is “Not Active”.

What about the IC50 [13] of the same compound?
Its IC50 is 52 µM.

And the IC50 [14]?
The IC50 was 351 µM.

Which MIC [4] does the source give for CO/N=C(\C(=O)N[C@@H]1C(=O)N2C(C(=O)O)=C(COC(C)=O)CS[C@H]12)c1csc(N)n1 [CEFOTAXIME] here?
The MIC was > 128 µM.

What about the MIC [5] of the same compound?
The MIC was > 128 µM.

And the MIC [6]?
The MIC was > 128 µM.

What about the MIC [7] of the same compound?
The MIC was < 0.125 µM.

What about the MIC [9] of the same compound?
Its MIC is > 128 µM.

What about the MIC [10] of the same compound?
The MIC was > 128 µM.

With O=C(O)c1cn(C2CC2)c2cc(N3CCNCC3)c(F)cc2c1=O [CIPROFLOXACIN] as the compound, how does the MIC [7] read?
Its MIC is < 0.125 µM.

What about the MIC [10] of the same compound?
The MIC was 0.25 µM (≈ 0.0828 µg/mL).

For CC[C@H](C)[C@H](NC(=O)CN)C(=O)NCC(=O)N[C@@H](C)C(=O)N[C@H](C(=O)N[C@@H](CC(C)C)C(=O)N[C@@H](CCCCN)C(=O)N[C@H](C(=O)N[C@@H](CC(C)C)C(=O)N[C@H](C(=O)N[C@H](C(=O)NCC(=O)N[C@@H](CC(C)C)C(=O)N1CCC[C@H]1C(=O)N[C@@H](C)C(=O)N[C@@H](CC(C)C)C(=O)N[C@H](C(=O)N[C@@H](CO)C(=O)N[C@@H](Cc1c[nH]c2ccccc12)C(=O)N[C@H](C(=O)N[C@@H](CCCCN)C(=O)N[C@@H](CCCNC(=N)N)C(=O)N[C@@H](CCCCN)C(=O)N[C@@H](CCCNC(=N)N)C(=O)N[C@@H](CCC(N)=O)C(=O)N[C@@H](CCC(N)=O)C(N)=O)[C@@H](C)CC)[C@@H](C)CC)[C@@H](C)O)[C@@H](C)O)C(C)C)C(C)C [MELITTIN], which IC50 [2] is on record?
The IC50 was 4.5 µM.

What about the IC50 [3] of the same compound?
Its IC50 is 2.5 µM.

And the IC50 [13]?
The IC50 was 1.9 µM.

With CN[C@H](CC(C)C)C(=O)N[C@H]1C(=O)N[C@@H](CC(N)=O)C(=O)N[C@H]2C(=O)N[C@H]3C(=O)N[C@H](C(=O)N[C@H](C(=O)O)c4cc(O)cc(O)c4-c4cc3ccc4O)[C@H](O)c3ccc(c(Cl)c3)Oc3cc2cc(c3O[C@@H]2O[C@H](CO)[C@@H](O)[C@H](O)[C@H]2O[C@H]2C[C@](C)(N)[C@H](O)[C@H](C)O2)Oc2ccc(cc2Cl)[C@H]1O [VANCOMYCIN] as the compound, how does the MIC [4] read?
Its MIC is 128 µM (≈ 186 µg/mL).

And the MIC [5]?
The MIC was > 128 µM.

What about the MIC [6] of the same compound?
The MIC was > 128 µM.

What about the MIC [7] of the same compound?
Its MIC is > 128 µM.

And the MIC [9]?
The MIC was > 128 µM.

What about the MIC [10] of the same compound?
Its MIC is 0.5 µM (≈ 0.725 µg/mL).
